Measured values published in ChEMBL document CHEMBL1154576, “Isolation, structure determination, and biological activity of Lyngbyabellin A from the marine cyanobacterium lyngbya majuscula” (J Nat Prod, 2000).
In brackets after ≈: the same amount, converted by molar mass. Activity calls are given as the source filed them. No cut-off for these calls is given here.

What was measured:
[1] = system: A10; assay: Induction of apoptosis in rat A10 cells assessed as apoptotic bodies at 0.01 ug/mL; type: functional, cell-based
Outline: (§1)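 A-10 smooth muscle cells grown on glass coverslips in Basal Medium Eagle with 10% fetal calf serum, exposed to a range of concentrations or vehicle for 24 h. Microfilaments stained 45 min with 100 nM TRITC-phalloidin, chromatin stained with DAPI, and cells examined by fluorescence microscopy.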

[2] = system: A10; assay: Disruption of cytoskeleton in rat A10 cells assessed as cells with two nuclei; type: functional, cell-based; outline: as §1
[3] = species: Mus musculus; assay: Toxicity in mouse assessed as lethal dose; type: organism-based; details: in vivo
[4] = system: MC-38; assay: Antitumor activity against mouse C38 cells at 1.2 to 1.5 mg/kg; type: functional, organism-based
Outline: (§2)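 In vivo mice with murine colon adenocarcinoma C38 or mammary adenocarcinoma M16, dosed at sublethal levels of 1.2-1.5 mg/kg.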

[5] = system: M16; assay: Antitumor activity against mouse M16 cells at 1.2 to 1.5 mg/kg; type: functional, organism-based; outline: as §2
[6] = system: A10; assay: Disruption of cellular microfilament network in rat A10 cells at 0.01 to 5.0 ug/mL; type: functional, cell-based; outline: as §1
[7] = biological target: T1, DNA topoisomerase 1 (Homo sapiens) (UniProt P11387); assay: Inhibition of topoisomerase 1 at 5 ug/mL
T1 sequence (whole entry): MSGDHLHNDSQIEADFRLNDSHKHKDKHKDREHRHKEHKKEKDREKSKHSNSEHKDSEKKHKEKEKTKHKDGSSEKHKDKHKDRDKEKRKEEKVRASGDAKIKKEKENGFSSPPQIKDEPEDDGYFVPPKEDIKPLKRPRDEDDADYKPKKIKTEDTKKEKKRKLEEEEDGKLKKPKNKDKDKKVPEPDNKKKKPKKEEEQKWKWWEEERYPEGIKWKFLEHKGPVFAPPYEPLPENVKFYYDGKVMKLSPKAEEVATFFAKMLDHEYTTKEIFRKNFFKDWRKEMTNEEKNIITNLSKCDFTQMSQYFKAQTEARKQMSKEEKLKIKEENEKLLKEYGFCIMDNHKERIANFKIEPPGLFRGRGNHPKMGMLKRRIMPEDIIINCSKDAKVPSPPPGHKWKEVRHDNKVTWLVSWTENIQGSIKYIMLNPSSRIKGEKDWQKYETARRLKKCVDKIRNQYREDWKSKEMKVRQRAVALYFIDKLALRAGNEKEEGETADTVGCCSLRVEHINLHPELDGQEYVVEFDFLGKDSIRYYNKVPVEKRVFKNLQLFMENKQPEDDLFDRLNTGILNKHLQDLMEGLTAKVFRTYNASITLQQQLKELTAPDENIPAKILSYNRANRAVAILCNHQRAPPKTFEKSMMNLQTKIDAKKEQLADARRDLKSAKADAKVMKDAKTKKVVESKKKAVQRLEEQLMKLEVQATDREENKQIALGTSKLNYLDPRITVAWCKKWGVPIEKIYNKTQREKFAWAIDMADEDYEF

[8] = system: A10; assay: Disruption of microtubules in rat A10 cells; type: functional, cell-based
[9] = biological target: T1, DNA topoisomerase 1 (Homo sapiens); assay: Inhibition of topoisomerase 1 at 10 ug/mL
[10] = system: A10; assay: Disruption of cytoskeleton in rat A10 cells assessed as neuron-like gross cellular morphology; type: functional, cell-based; outline: as §1
[11] = system: KB; assay: Cytotoxicity against human KB cells; type: functional, cell-based
[12] = system: LoVo; assay: Cytotoxicity against human LoVo cells; type: functional, cell-based

Compound: CC[C@H](C)[C@@H]1NC(=O)CNC(=O)c2csc(n2)[C@H](C(C)(C)O)OC(=O)C(C)(C)[C@H](CCCC(C)(Cl)Cl)OC(=O)c2csc1n2 [LYNGBYABELLIN A]
- Activity [1]: Active
- Activity [2]: Active
- Activity [3]: 2.4 mg/kg
- Activity [4]: inactive
- Activity [5]: inactive
- Activity [6]: Active
- Activity [7]: inactive
- Activity [8]: inactive
- Activity [9]: inactive
- Activity [10]: Active
- IC50 [11]: 0.03 µg/mL (≈ 0.0434 µM)
- IC50 [12]: 0.5 µg/mL (≈ 0.723 µM)
